Assay results as given in ChEMBL document CHEMBL4610039, “Design, synthesis and apoptosis-related antiproliferative activities of chelidonine derivatives” (Bioorg Med Chem Lett, 2020).

How the values were obtained:
L02 = assay: Antiproliferative activity against human L02 cells assessed as reduction in cell growth after 72 hrs by MTT assay; assay type: functional, cell-based; conditions: L02, 72 h
Summary of the method: (§1)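 Human HepG2, MCF-7, HCT-116 and K562 tumour cells plus normal L-02 hepatocytes and PBMCs were exposed to compounds for 72 h and growth was read by MTT. 5-Fu served as positive control. IC50 is the concentration inhibiting 50% of cell growth, given as mean ± standard deviation of three independent experiments.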

MCF7 = assay: Antiproliferative activity against human MCF7 cells assessed as reduction in cell growth after 72 hrs by MTT assay; assay type: functional, cell-based; conditions: MCF7, 72 h; summary of the method: as §1
HepG2 = assay: Antiproliferative activity against human HepG2 cells assessed as reduction in cell growth after 72 hrs by MTT assay; assay type: functional, cell-based; conditions: HepG2, 72 h; summary of the method: as §1
K562 = assay: Antiproliferative activity against human K562 cells assessed as reduction in cell growth after 72 hrs by MTT assay; assay type: functional, cell-based; conditions: K562, 72 h; summary of the method: as §1
PBMC = assay: Cytotoxicity against human PBMC assessed as reduction in cell growth after 72 hrs by MTT assay; assay type: cell-based; summary of the method: as §1
HCT-116 = assay: Antiproliferative activity against human HCT116 cells assessed as reduction in cell growth after 72 hrs by MTT assay; assay type: functional, cell-based; conditions: HCT-116, 72 h; summary of the method: as §1

Compound | IC50 (L02) | IC50 (MCF7) | IC50 (HepG2) | IC50 (K562) | IC50 (PBMC) | IC50 (HCT-116)
CN1Cc2c(ccc3c2OCO3)[C@H]2[C@@H](OC(=O)CCCC(=O)OCCOCCOc3no[n+]([O-])c3S(=O)(=O)c3ccccc3)Cc3cc4c(cc3[C@H]21)OCO4 | 16.5 µM | 6.55 µM | 6.55 µM | 2.6 µM | > 40 µM | 8.47 µM
CC(CNC(=O)CCC(=O)O[C@H]1Cc2cc3c(cc2[C@@H]2[C@H]1c1ccc4c(c1CN2C)OCO4)OCO3)Oc1no[n+]([O-])c1S(=O)(=O)c1ccccc1 (stereo partly specified) | > 40 µM | 8.37 µM | 19.4 µM | 6.94 µM | > 40 µM | 16.4 µM
CN1Cc2c(ccc3c2OCO3)[C@H]2[C@@H](OC(=O)CCC(=O)OCCCCCCOc3no[n+]([O-])c3S(=O)(=O)c3ccccc3)Cc3cc4c(cc3[C@H]21)OCO4 | > 40 µM | 7.94 µM | 9.45 µM | 7.61 µM | > 40 µM | 16.6 µM
O=c1[nH]cc(F)c(=O)[nH]1 [FLUOROURACIL] | > 40 µM | 26.7 µM | 32.6 µM | 3.94 µM | > 40 µM | 6.86 µM
CN1Cc2c(ccc3c2OCO3)[C@H]2[C@@H](OC(=O)CCC(=O)NCCCOc3no[n+]([O-])c3S(=O)(=O)c3ccccc3)Cc3cc4c(cc3[C@H]21)OCO4 | 36.5 µM | 13.6 µM | 16.8 µM | 9.8 µM | > 40 µM | 17.3 µM
CN1Cc2c(ccc3c2OCO3)[C@H]2[C@@H](OC(=O)CCC(=O)OCCCCOc3no[n+]([O-])c3S(=O)(=O)c3ccccc3)Cc3cc4c(cc3[C@H]21)OCO4 | 19.7 µM | 4.78 µM | 6.39 µM | 2.91 µM | > 40 µM | 8.27 µM
CC(CNC(=O)CCCC(=O)O[C@H]1Cc2cc3c(cc2[C@@H]2[C@H]1c1ccc4c(c1CN2C)OCO4)OCO3)Oc1no[n+]([O-])c1S(=O)(=O)c1ccccc1 (stereo partly specified) | 23.4 µM | 4.92 µM | 7.59 µM | 2.68 µM | > 40 µM | 12.2 µM
CN1Cc2c(ccc3c2OCO3)[C@H]2[C@@H](OC(=O)CCCC(=O)OCCCCCCOc3no[n+]([O-])c3S(=O)(=O)c3ccccc3)Cc3cc4c(cc3[C@H]21)OCO4 | > 40 µM | 13.2 µM | > 40 µM | 9.59 µM | > 40 µM | > 40 µM
CN1Cc2c(ccc3c2OCO3)[C@H]2[C@@H](OC(=O)CCCC(=O)NCCCOc3no[n+]([O-])c3S(=O)(=O)c3ccccc3)Cc3cc4c(cc3[C@H]21)OCO4 | 19.9 µM | 5.29 µM | 10.7 µM | 3.18 µM | > 40 µM | 7.25 µM
CN1Cc2c(ccc3c2OCO3)[C@H]2[C@@H](OC(=O)CCC(=O)OCC#CCOc3no[n+]([O-])c3S(=O)(=O)c3ccccc3)Cc3cc4c(cc3[C@H]21)OCO4 | 28.2 µM | 5.41 µM | 14.4 µM | 3.78 µM | > 40 µM | 23.5 µM
CN1Cc2c(ccc3c2OCO3)[C@H]2[C@@H](OC(=O)CCC(=O)OCCCOc3no[n+]([O-])c3S(=O)(=O)c3ccccc3)Cc3cc4c(cc3[C@H]21)OCO4 | 14.6 µM | 3.68 µM | 10.5 µM | 3.08 µM | > 40 µM | 15.7 µM
CN1Cc2c(ccc3c2OCO3)[C@@H]2[C@H]1c1cc3c(cc1C[C@@H]2O)OCO3 [CHELIDONINE] | > 40 µM | > 40 µM | > 40 µM | 17.7 µM | > 40 µM | > 40 µM
CN1Cc2c(ccc3c2OCO3)[C@H]2[C@@H](OC(=O)CCC(=O)NCCOc3no[n+]([O-])c3S(=O)(=O)c3ccccc3)Cc3cc4c(cc3[C@H]21)OCO4 | 27.7 µM | 7.94 µM | 11.4 µM | 3.17 µM | > 40 µM | 11.5 µM
CN1Cc2c(ccc3c2OCO3)[C@H]2[C@@H](OC(=O)CCCC(=O)OCCCCOc3no[n+]([O-])c3S(=O)(=O)c3ccccc3)Cc3cc4c(cc3[C@H]21)OCO4 | > 40 µM | 6.81 µM | 19.6 µM | 6.14 µM | > 40 µM | 19.1 µM
CN1Cc2c(ccc3c2OCO3)[C@H]2[C@@H](OC(=O)CCC(=O)OCCOCCOc3no[n+]([O-])c3S(=O)(=O)c3ccccc3)Cc3cc4c(cc3[C@H]21)OCO4 | 23.9 µM | 8.92 µM | 8.65 µM | 4.52 µM | > 40 µM | 8.68 µM
CN1Cc2c(ccc3c2OCO3)[C@H]2[C@@H](OC(=O)CCCC(=O)NCCOc3no[n+]([O-])c3S(=O)(=O)c3ccccc3)Cc3cc4c(cc3[C@H]21)OCO4 | > 40 µM | 14.6 µM | 26.4 µM | 12.1 µM | > 40 µM | > 40 µM
